Assay results: ChEMBL document CHEMBL1142064, “Concentration-dependent effects of caspofungin on the metabolic activity of Aspergillus species” (2007)

Columns and labels:
Format in all cases: functional
[1] = tested on: Aspergillus terreus; assay: Metabolic activity of Aspergillus terreus at 1 ug/ml after 2 hrs by XTT assay relative to control
Procedure, shortened: (§1)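 Wells from the 48 h caspofungin microdilution (0.008 to 8 μg/ml) were read right after microscopic MEC reading. XTT plus menadione was added to final 100 μg/ml XTT and 6.25 μM menadione, then incubated 2 h at 37°C and shaken. Absorbance read at 450 nm with 630 nm reference. Percent metabolic activity = background-subtracted drug well / background-subtracted drug-free control × 100. Triplicate.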

[2] = tested on: Aspergillus fumigatus; assay: Metabolic activity of Aspergillus fumigatus at 0.75 ug/ml after 2 hrs by XTT assay relative to control; procedure, shortened: as §1
[3] = tested on: Aspergillus flavus; assay: Metabolic activity of Aspergillus flavus at 0.25 ug /ml using after 2 hrs by XTT assay relative to control; procedure, shortened: as §1
[4] = tested on: Aspergillus terreus; assay: Metabolic activity of Aspergillus terreus by XTT assay relative to control; procedure, shortened: as §1
[5] = tested on: Aspergillus terreus; assay: Metabolic activity of Aspergillus terreus at 8 ug/ml by XTT assay relative to control
Procedure, shortened: (§2)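 Optimized XTT read-out (100 μg/ml XTT, 6.25 μM menadione, 2 h at 37°C) applied after 48 h caspofungin exposure. Percent metabolic activity in the 8 μg/ml well, calculated as background-corrected absorbance (450/630 nm) relative to the drug-free control. Compared within each species against the value at the concentration giving the lowest activity.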

[6] = tested on: Aspergillus terreus; assay: Metabolic activity of Aspergillus terreus determined as X-MEC relative to control
Procedure, shortened: (§3)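 X-MEC: lowest caspofungin concentration whose percent metabolic activity (optimized XTT, 100 μg/ml XTT, 6.25 μM menadione, 2 h, after 48 h incubation) is at or below a species-specific cutoff. Cutoffs were tested in 5% steps around the species median activity at the microscopic MEC and chosen for best ±1 dilution agreement with the microscopic MEC.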

[7] = tested on: Aspergillus flavus; assay: Metabolic activity of Aspergillus flavus determined as X-MEC relative to control; procedure, shortened: as §3
[8] = tested on: Aspergillus flavus; assay: Antifungal activity against Aspergillus flavus after 48 hrs; details: read-out: MEC
Procedure, shortened: (§4)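 Broth microdilution following CLSI M38-A in RPMI 1640 with l-glutamine, no bicarbonate, buffered to pH 7.0 with 0.165 M MOPS. Caspofungin twofold dilutions, 0.008 to 8 μg/ml final. Inoculum 2.5 × 10⁴ conidia/ml of clinical isolates. Incubation 37°C for 48 h. MEC read microscopically as the lowest concentration giving short, stubby, highly branched hyphae. Run in triplicate.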

[9] = tested on: Aspergillus terreus; assay: Metabolic activity of Aspergillus terreus at 0.5 ug/ml after 2 hrs by XTT assay relative to control; procedure, shortened: as §1
[10] = tested on: Aspergillus terreus; assay: Antifungal activity against Aspergillus terreus after 48 hrs; details: read-out: MEC; procedure, shortened: as §4
[11] = tested on: Aspergillus fumigatus; assay: Metabolic activity of Aspergillus fumigatus at 8 ug/ml by XTT assay relative to control; procedure, shortened: as §2
[12] = tested on: Aspergillus fumigatus; assay: Metabolic activity of Aspergillus fumigatus by XTT assay relative to control; procedure, shortened: as §1
[13] = tested on: Aspergillus flavus; assay: Metabolic activity of Aspergillus flavus at 8 ug/ml by XTT assay relative to control; procedure, shortened: as §2
[14] = tested on: Aspergillus flavus; assay: Metabolic activity of Aspergillus flavus at 2 ug /ml after 2 hrs by XTT assay relative to control; procedure, shortened: as §1
[15] = tested on: Aspergillus fumigatus; assay: Metabolic activity of Aspergillus fumigatus at 0.5 ug/ml after 2 hrs by XTT assay relative to control; procedure, shortened: as §1
[16] = tested on: Aspergillus fumigatus; assay: Metabolic activity of Aspergillus fumigatus determined as X-MEC relative to control; procedure, shortened: as §3
[17] = tested on: Aspergillus fumigatus; assay: Antifungal activity against Aspergillus fumigatus after 48 hrs; details: read-out: MEC; procedure, shortened: as §4

CC[C@H](C)C[C@H](C)CCCCCCCCC(=O)N[C@H]1C[C@@H](O)[C@@H](NCCN)NC(=O)[C@@H]2[C@@H](O)CCN2C(=O)[C@H]([C@H](O)CCN)NC(=O)[C@H]([C@H](O)[C@@H](O)c2ccc(O)cc2)NC(=O)[C@@H]2C[C@@H](O)CN2C(=O)[C@H]([C@@H](C)O)NC1=O [CASPOFUNGIN]
Activity [1]: 38% | Activity [2]: 28% | Activity [3]: 25% | MMC [4]: 1 µg/mL | Activity [5]: 57% | Activity [6]: 65% | Activity [7]: 40% | minimal effective concentration [8]: 0.25 µg/mL | Activity [9]: 53% | minimal effective concentration [10]: 0.5 µg/mL | Activity [11]: 51% | MMC [12]: 0.75 µg/mL | Activity [13]: 20% | Activity [14]: 17% | Activity [15]: 42% | Activity [16]: 60% | minimal effective concentration [17]: 0.5 µg/mL
